Test results from ChEMBL document CHEMBL1275521, “Fluoroquinolone enhances the mutation frequency for meropenem-selected carbapenem resistance in Pseudomonas aeruginosa, but use of the high-potency drug doripenem inhibits mutant formation” (2008).
Converted amounts (≈) assume the structure as drawn.

Columns and labels:
Pseudomonas aeruginosa [1] = assay: Antimicrobial activity against Pseudomonas aeruginosa GP4KT11 harboring oprD gene after 18 hrs by agar dilution method; conditions: GP4KT11, 18 h
Pseudomonas aeruginosa [2] = assay: Antimicrobial activity against Pseudomonas aeruginosa PAO1 KTS harboring mexAB-oprM gene after 18 hrs by agar dilution method; type: functional
Procedure, shortened: (§1)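 Carbapenem-resistant mutants were isolated on carbapenem-containing AB3 agar after 10^6-fold dilution and broth culture, with or without ciprofloxacin or ofloxacin. Randomly picked colonies were checked for MIC by agar dilution following CLSI guidelines, with 18 h incubation at 37°C. PAO1KTL and PAO1KTS came from meropenem selection without fluoroquinolone.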

Pseudomonas aeruginosa [3] = assay: Antimicrobial activity against wild-type Pseudomonas aeruginosa GP62 after 18 hrs by agar dilution method; type: functional
Procedure, shortened: (§2)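 MICs by agar dilution following CLSI guidelines; plates incubated 18 h at 37°C.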

Pseudomonas aeruginosa [4] = assay: Antimicrobial activity against wild-type Pseudomonas aeruginosa GP61 after 18 hrs by agar dilution method; type: functional
Procedure, shortened: as §2

Pseudomonas aeruginosa [5] = assay: Antimicrobial activity against Pseudomonas aeruginosa PAO1 after 18 hrs by agar dilution method; type: functional
Procedure, shortened: as §2

Pseudomonas aeruginosa [6] = assay: Antimicrobial activity against wild-type Pseudomonas aeruginosa GP37 after 18 hrs by agar dilution method; type: functional
Procedure, shortened: as §2

Pseudomonas aeruginosa [7] = assay: Antimicrobial activity against Pseudomonas aeruginosa GP20KT21 harboring oprD gene after 18 hrs by agar dilution method; type: functional
Procedure, shortened: as §1

Pseudomonas aeruginosa [8] = assay: Antimicrobial activity against wild-type Pseudomonas aeruginosa GP4 after 18 hrs by agar dilution method; type: functional
Procedure, shortened: as §2

Pseudomonas aeruginosa [9] = assay: Antimicrobial activity against Pseudomonas aeruginosa PAO1 KTL1 harboring oprD, mexAB-oprM gene after 18 hrs by agar dilution method; type: functional
Pseudomonas aeruginosa [10] = assay: Antimicrobial activity against Pseudomonas aeruginosa GP62KT41 harboring oprD gene after 18 hrs by agar dilution method; type: functional
Procedure, shortened: as §1

Pseudomonas aeruginosa [11] = assay: Antimicrobial activity against Pseudomonas aeruginosa GP4KT111 harboring oprD,mexAB-oprM gene after 18 hrs by agar dilution method; type: functional
Pseudomonas aeruginosa [12] = assay: Antimicrobial activity against Pseudomonas aeruginosa PAO1 KTL harboring oprD gene after 18 hrs by agar dilution method; type: functional
Procedure, shortened: as §1

Pseudomonas aeruginosa [13] = assay: Antimicrobial activity against wild-type Pseudomonas aeruginosa GP20 after 18 hrs by agar dilution method; type: functional
Procedure, shortened: as §2

Pseudomonas aeruginosa [14] = assay: Antimicrobial activity against Pseudomonas aeruginosa PAO1 IPM46 harboring oprD gene after 18 hrs by agar dilution method; type: functional
Pseudomonas aeruginosa [15] = assay: Antimicrobial activity against Pseudomonas aeruginosa GP37KT31 harboring oprD gene after 18 hrs by agar dilution method; type: functional
Procedure, shortened: as §1

Pseudomonas aeruginosa [16] = assay: Antimicrobial activity against Pseudomonas aeruginosa GP61KT51 harboring oprD,mexAB-oprM gene after 18 hrs by agar dilution method; type: functional
Pseudomonas aeruginosa [17] = assay: Antimicrobial activity against Pseudomonas aeruginosa PAO1 SO20 harboring mexAB-oprM gene after 18 hrs by agar dilution method; type: functional
Pseudomonas aeruginosa [18] = assay: Antimicrobial activity against Pseudomonas aeruginosa GP4KT111 harboring oprD gene after 18 hrs by agar dilution method; type: functional; conditions: GP4KT11

Compound | MIC (Pseudomonas aeruginosa [1]) | MIC (Pseudomonas aeruginosa [2]) | MIC (Pseudomonas aeruginosa [3]; GP62, 18 h) | MIC (Pseudomonas aeruginosa [4]; GP61, 18 h) | MIC (Pseudomonas aeruginosa [5]; PAO1, 18 h) | MIC (Pseudomonas aeruginosa [6]; GP37, 18 h) | MIC (Pseudomonas aeruginosa [7]; GP20KT21, 18 h) | MIC (Pseudomonas aeruginosa [8]; GP4, 18 h) | MIC (Pseudomonas aeruginosa [9]; PAO1 KTL1, 18 h) | MIC (Pseudomonas aeruginosa [10]; GP62KT41, 18 h) | MIC (Pseudomonas aeruginosa [11]; GP4KT111, 18 h) | MIC (Pseudomonas aeruginosa [12]) | MIC (Pseudomonas aeruginosa [13]; GP20, 18 h) | MIC (Pseudomonas aeruginosa [14]; PAO1 IPM46, 18 h) | MIC (Pseudomonas aeruginosa [15]; GP37KT31, 18 h) | MIC (Pseudomonas aeruginosa [16]; GP61KT51, 18 h) | MIC (Pseudomonas aeruginosa [17]; PAO1 SO20, 18 h) | also measured
C[C@@H](O)[C@H]1C(=O)N2C(C(=O)O)=C(S[C@@H]3CN[C@H](C(=O)N(C)C)C3)[C@H](C)[C@H]12 [MEROPENEM] | 3.1 mg/L (≈ 8.08 µM) | 1.6 mg/L (≈ 4.17 µM) | 0.2 mg/L (≈ 0.522 µM) | 1.6 mg/L (≈ 4.17 µM) | 0.2 mg/L (≈ 0.522 µM) | 0.2 mg/L (≈ 0.522 µM) | 3.1 mg/L (≈ 8.08 µM) | 0.2 mg/L (≈ 0.522 µM) | 6.3 mg/L (≈ 16.4 µM) | 3.1 mg/L (≈ 8.08 µM) | 12.5 mg/L (≈ 32.6 µM) | 1.6 mg/L (≈ 4.17 µM) | 0.2 mg/L (≈ 0.522 µM) | 1.6 mg/L (≈ 4.17 µM) | 3.1 mg/L (≈ 8.08 µM) | 6.3 mg/L (≈ 16.4 µM) | 1.6 mg/L (≈ 4.17 µM) | 
O=C(O)c1cn(C2CC2)c2cc(N3CCNCC3)c(F)cc2c1=O [CIPROFLOXACIN] | 0.2 mg/L (≈ 0.604 µM) | 0.8 mg/L (≈ 2.41 µM) | 0.2 mg/L (≈ 0.604 µM) | 0.2 mg/L (≈ 0.604 µM) | 0.2 mg/L (≈ 0.604 µM) | 0.2 mg/L (≈ 0.604 µM) | 0.2 mg/L (≈ 0.604 µM) | 0.2 mg/L (≈ 0.604 µM) | 0.8 mg/L (≈ 2.41 µM) | 0.2 mg/L (≈ 0.604 µM) | 0.8 mg/L (≈ 2.41 µM) | 0.2 mg/L (≈ 0.604 µM) | 0.2 mg/L (≈ 0.604 µM) | 0.2 mg/L (≈ 0.604 µM) | 0.2 mg/L (≈ 0.604 µM) | 0.8 mg/L (≈ 2.41 µM) | 0.8 mg/L (≈ 2.41 µM) | 
C[C@@H](O)[C@H]1C(=O)N2C(C(=O)O)=C(SCCNC=N)C[C@H]12 [IMIPENEM ANHYDROUS] | 12.5 mg/L (≈ 41.8 µM) | 0.8 mg/L (≈ 2.67 µM) | 0.8 mg/L (≈ 2.67 µM) | 6.3 mg/L (≈ 21 µM) | 0.8 mg/L (≈ 2.67 µM) | 0.8 mg/L (≈ 2.67 µM) | 12.5 mg/L (≈ 41.8 µM) | 0.8 mg/L (≈ 2.67 µM) | 12.5 mg/L (≈ 41.8 µM) | 12.5 mg/L (≈ 41.8 µM) | 12.5 mg/L (≈ 41.8 µM) | 12.5 mg/L (≈ 41.8 µM) | 0.8 mg/L (≈ 2.67 µM) | 12.5 mg/L (≈ 41.8 µM) | 12.5 mg/L (≈ 41.8 µM) | 6.3 mg/L (≈ 21 µM) | 0.8 mg/L (≈ 2.67 µM) | 
CC1COc2c(N3CCN(C)CC3)c(F)cc3c(=O)c(C(=O)O)cn1c23 (stereo unspecified) [OFLOXACIN] | 1.6 mg/L (≈ 4.43 µM) | 3.1 mg/L (≈ 8.58 µM) | 1.6 mg/L (≈ 4.43 µM) | 1.6 mg/L (≈ 4.43 µM) | 0.8 mg/L (≈ 2.21 µM) | 1.6 mg/L (≈ 4.43 µM) | 1.6 mg/L (≈ 4.43 µM) | 1.6 mg/L (≈ 4.43 µM) | 3.1 mg/L (≈ 8.58 µM) | 1.6 mg/L (≈ 4.43 µM) | 6.3 mg/L (≈ 17.4 µM) | 0.8 mg/L (≈ 2.21 µM) | 1.6 mg/L (≈ 4.43 µM) | 0.8 mg/L (≈ 2.21 µM) | 1.6 mg/L (≈ 4.43 µM) | 6.3 mg/L (≈ 17.4 µM) | 3.1 mg/L (≈ 8.58 µM) | 
C[C@@H](O)[C@H]1C(=O)N2C(C(=O)O)=C(S[C@@H]3CN[C@H](CNS(N)(=O)=O)C3)[C@H](C)[C@H]12 [DORIPENEM] | 1.6 mg/L (≈ 3.8 µM) | 0.4 mg/L (≈ 0.951 µM) | 0.1 mg/L (≈ 0.238 µM) | 0.8 mg/L (≈ 1.9 µM) | 0.2 mg/L (≈ 0.476 µM) | 0.2 mg/L (≈ 0.476 µM) | 1.6 mg/L (≈ 3.8 µM) | 0.2 mg/L (≈ 0.476 µM) | 1.6 mg/L (≈ 3.8 µM) | 0.8 mg/L (≈ 1.9 µM) | 3.1 mg/L (≈ 7.37 µM) | 0.8 mg/L (≈ 1.9 µM) | 0.2 mg/L (≈ 0.476 µM) | 0.8 mg/L (≈ 1.9 µM) | 1.6 mg/L (≈ 3.8 µM) | 1.6 mg/L (≈ 3.8 µM) | 0.4 mg/L (≈ 0.951 µM) | 
GENTAMICIN |  | 1.6 mg/L |  |  |  |  |  |  |  |  |  | 1.6 mg/L |  |  |  |  |  | MIC (Pseudomonas aeruginosa [3]): 1.6 mg/L; MIC (Pseudomonas aeruginosa [18]): 100 mg/L; MIC (Pseudomonas aeruginosa [4]): 1.6 mg/L; MIC (Pseudomonas aeruginosa [5]): 1.6 mg/L; MIC (Pseudomonas aeruginosa [6]): 100 mg/L; MIC (Pseudomonas aeruginosa [7]): 3.1 mg/L; MIC (Pseudomonas aeruginosa [8]): 100 mg/L; MIC (Pseudomonas aeruginosa [9]): 1.6 mg/L; MIC (Pseudomonas aeruginosa [10]): 1.6 mg/L; MIC (Pseudomonas aeruginosa [11]): 100 mg/L; MIC (Pseudomonas aeruginosa [13]): 3.1 mg/L; MIC (Pseudomonas aeruginosa [14]): 1.6 mg/L; MIC (Pseudomonas aeruginosa [15]): 100 mg/L; MIC (Pseudomonas aeruginosa [16]): 1.6 mg/L; MIC (Pseudomonas aeruginosa [17]): 1.6 mg/L
CCN1CCN(C(=O)N[C@@H](C(=O)N[C@@H]2C(=O)N3[C@@H]2SC(C)(C)[C@@H]3C(=O)O)c2ccccc2)C(=O)C1=O [PIPERACILLIN] | 100 mg/L (≈ 193 µM) | 12.5 mg/L (≈ 24.2 µM) | 100 mg/L (≈ 193 µM) | 3.1 mg/L (≈ 5.99 µM) | 3.1 mg/L (≈ 5.99 µM) | 100 mg/L (≈ 193 µM) | 100 mg/L (≈ 193 µM) | 100 mg/L (≈ 193 µM) | 12.5 mg/L (≈ 24.2 µM) | 100 mg/L (≈ 193 µM) | 200 mg/L (≈ 386 µM) | 3.1 mg/L (≈ 5.99 µM) | 100 mg/L (≈ 193 µM) | 3.1 mg/L (≈ 5.99 µM) | 100 mg/L (≈ 193 µM) | 12.5 mg/L (≈ 24.2 µM) | 12.5 mg/L (≈ 24.2 µM) | 
CC(C)(O/N=C(\C(=O)N[C@@H]1C(=O)N2C(C(=O)[O-])=C(C[n+]3ccccc3)CS[C@H]12)c1csc(N)n1)C(=O)O [CEFTAZIDIME] | 1.6 mg/L (≈ 2.93 µM) | 6.3 mg/L (≈ 11.5 µM) | 1.6 mg/L (≈ 2.93 µM) | 3.1 mg/L (≈ 5.67 µM) | 1.6 mg/L (≈ 2.93 µM) | 1.6 mg/L (≈ 2.93 µM) | 1.6 mg/L (≈ 2.93 µM) | 1.6 mg/L (≈ 2.93 µM) | 6.3 mg/L (≈ 11.5 µM) | 1.6 mg/L (≈ 2.93 µM) | 6.3 mg/L (≈ 11.5 µM) | 1.6 mg/L (≈ 2.93 µM) | 1.6 mg/L (≈ 2.93 µM) | 1.6 mg/L (≈ 2.93 µM) | 1.6 mg/L (≈ 2.93 µM) | 12.5 mg/L (≈ 22.9 µM) | 6.3 mg/L (≈ 11.5 µM) | 
